The record followed here is ChEMBL document CHEMBL1129987, “Structure-based design of nonpeptidic HIV protease inhibitors: the sulfonamide-substituted cyclooctylpyramones” (J Med Chem, 1997).

Molecules are shown by their SMILES.

Series [1] in a line: Total plasma clearance value was obtained after intravenous administration of 2.5 mg/kg of drug in male Dawley rats. The arrangement: dose 2.5 mg/kg, route intravenous. Type of series: ADME, organism-based. As to conditions: Sprague-Dawley, rat.
A short description of series [2]: Maximum concentration was measured after peroral administration of 5.0 mg/kg of drug in male Dawley rats. Type of series: ADME, organism-based. The conditions noted are these: Sprague-Dawley, rat, in vivo, po. Details: dose 5 mg/kg, route oral.
Series [3] is described as follows: Maximum time taken by the drug to reach peak concentration after peroral administration of 5.0 mg/kg of drug in male Dawley rats. The series is classed as ADME, organism-based. Details: dose 5 mg/kg, route oral. As to conditions: Sprague-Dawley, rat, in vivo, po.
Series [4] in a line: Oral bioavailability in rat (Sprague-Dawley) (male) (dose 5 mg/kg). The series is classed as ADME, organism-based. As to conditions: in vivo.
Series [5] is described as follows: Apparent volume of distribution was obtained after intravenous administration of 2.5 mg/kg of drug in male Dawley rats. The series is classed as ADME, organism-based. Details: dose 2.5 mg/kg, route intravenous. The conditions noted are these: Sprague-Dawley, rat, in vivo, read-out: Vss.
The subject of series [6] is Human immunodeficiency virus 1. Kind of series: Antiviral activity in HIV-1 infected H9 cells. The conditions noted are these: Human immunodeficiency virus 1, H9; read-out: ED50 (the source's name). The series is classed as functional. A digest of the protocol:
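H9 cells infected with HIV-1 IIIB at MOI about 0.005, spun down (200g, 10 min), resuspended at 8 × 10^5 cells/mL in RPMI Complete and mixed with compound; final DMSO 0.1%, triplicate per concentration. After 5 days at 37 °C in 5% CO2, supernatant p24 antigen was measured by ELISA. ED50 is the drug amount that reduces p24 by 50% versus DMSO drug-free controls.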

For series [7], the target named is Human immunodeficiency virus type 1 protease (Human immunodeficiency virus 1, UniProt Q72874). As to the kind of experiment: Binding affinity against HIV-1 protease.
Series [8] is described as follows: Half-life was measured after intravenous administration of 2.5 mg/kg of drug in male Dawley rats. Type of series: ADME, organism-based. The arrangement: dose 2.5 mg/kg, route intravenous. The conditions noted are these: Sprague-Dawley, rat, in vivo.
The nature of series [9]: Median cell culture toxic dose was evaluated against H9 cell line. Type of series: ADME, cell-based. As to conditions: human, H9 cells; read-out: CCTD50.
The target in series [10] is Human immunodeficiency virus type 1 protease (Human immunodeficiency virus 1) (UniProt Q72874). As to the kind of experiment: Percentage inhibition against HIV-1 protease at 1.1 uM concentration of drug.

Regarding `Cn1cnc(S(=O)(=O)Nc2cccc([C@@H](c3c(O)c4c(oc3=O)CCCCCC4)C3CC3)c2)c1`, the clearance in series [1] was 4.67 mL/min/kg. In [2], this compound displayed a Cmax of 640 nM. The Tmax in [3] worked out at 0.25 h. Also, the bioavailability in series [4] was determined as 15%. In series [5], the Vd came to 0.2 L/kg. In series [6], the EC50 is 2100 nM. In addition, the Ki in [7] was 0.045 nM. Also, the half-life in [8] was 2.4 h. The CC50 in series [9] is over 30000 nM.
Compound `CC(C)N(c1cccc(C(c2c(O)c3c(oc2=O)CCCCCC3)C2CC2)c1)S(=O)(=O)c1ccccc1` (stereo unspecified) came in with an inhibition in series [10] of under 10%.
Take `O=c1c2c(oc(O)c1C(c1cccc(NS(=O)(=O)c3cccc4ccccc34)c1)C1CC1)CCCCCC2` (stereo unspecified): the EC50 in series [6] is 3600 nM. The same compound registered a Ki in [7] of 5.5 nM. Besides, in series [9], the CC50 is over 30000 nM.
For `CN(C)c1ccc(S(=O)(=O)Nc2cccc(C(c3c(O)c4c(oc3=O)CCCCCC4)C3CC3)c2)cc1` (stereo unspecified) the same measures were 8700 nM, 2.8 nM and over 30000 nM.
For `O=c1c2c(oc(O)c1C(c1cccc(NS(=O)(=O)c3ccc(Br)cc3)c1)C1CC1)CCCCCC2` (stereo unspecified) the same measures were 3200 nM, 2.1 nM and over 30000 nM.
For the compound `CC(C)C(c1cccc(NS(=O)(=O)c2ccc(F)cc2)c1)c1c(O)c2c(oc1=O)CCCCCC2` (stereo unspecified), the EC50 in series [6] was over 10000 nM. Further, the Ki in series [7] came out at 11 nM. Moreover, in [9], the CC50 was over 30000 nM.
The matching figures for `CC(C)(C)c1ccc(S(=O)(=O)Nc2cccc(C(c3c(O)c4c(oc3=O)CCCCCC4)C3CC3)c2)cc1` (stereo unspecified): over 10000 nM, 32 nM and over 30000 nM.
With `O=c1c2c(oc(O)c1C(c1cccc(NS(=O)(=O)c3ccc(I)cc3)c1)C1CC1)CCCCCC2` (stereo unspecified), in [6], the EC50 came to 5300 nM. For the same compound, the Ki in series [7] worked out at 3.1 nM. In series [9], the CC50 was over 30000 nM.
For `O=c1c2c(oc(O)c1C(c1cccc(NS(=O)(=O)c3cnccn3)c1)C1CC1)CCCCCC2` (stereo unspecified) the same measures were 2000 nM, 0.2 nM and over 30000 nM.
The matching figures for `COC(=O)c1cccc(S(=O)(=O)Nc2cccc(C(c3c(O)c4c(oc3=O)CCCCCC4)C3CC3)c2)c1` (stereo unspecified): 2600 nM, 1.4 nM and over 30000 nM.
For `O=c1c2c(oc(O)c1C(c1cccc(NS(=O)(=O)c3cccc4cccnc34)c1)C1CC1)CCCCCC2` (stereo unspecified) the same measures were 1400 nM, 1.9 nM and 82000 nM.
Turning to `CCCC(c1cccc(NS(=O)(=O)c2cccc3cccnc23)c1)c1c(O)c2c(oc1=O)CCCCCC2` (stereo unspecified), the EC50 in [6] is over 3000 nM. The affinity in [7] corresponds to a Ki of 2.1 nM. In series [9], the CC50 is over 30000 nM.
In the case of `O=c1c2c(oc(O)c1C(c1cccc(NS(=O)(=O)c3ccc(F)cc3F)c1)C1CC1)CCCCCC2` (stereo unspecified), the EC50 in series [6] was determined as 4200 nM. In addition, the Ki in [7] was 4.1 nM. Further, the CC50 in [9] was over 30000 nM.
For `O=c1c2c(oc(O)c1C(c1cccc(NS(=O)(=O)c3cccc(Br)c3)c1)C1CC1)CCCCCC2` (stereo unspecified) the same measures were 3000 nM, 2.6 nM and over 30000 nM.
`CC(C)CC(c1cccc(NS(=O)(=O)c2ccc(F)cc2)c1)c1c(O)c2c(oc1=O)CCCCCC2` (stereo unspecified): the EC50 in series [6] was over 10000 nM. This compound also registered a Ki in series [7] of 2.8 nM. The CC50 in [9] is over 30000 nM.
For `CCC(c1cccc(NS(=O)(=O)c2ccc(C#N)cc2)c1)c1c(O)c2c(oc1=O)CCCCCC2` (stereo unspecified) the same measures were 3300 nM, 3.1 nM and over 30000 nM.
On to `CCCC(c1cccc(NS(=O)(=O)c2cccnc2)c1)c1c(O)c2c(oc1=O)CCCCCC2` (stereo unspecified), for which, in [6], the EC50 was over 10000 nM. The compound also yielded a Ki in series [7] of 2.2 nM. In series [9], the CC50 was over 30000 nM.
The matching figures for `[N-]=[N+]=Nc1ccc(S(=O)(=O)Nc2cccc(C(c3c(O)oc4c(c3=O)CCCCCC4)C3CC3)c2)cc1` (stereo unspecified): 1700 nM, 2.6 nM and over 30000 nM.
`O=c1c2c(oc(O)c1C(c1cccc(NS(=O)(=O)c3cccc(Cl)c3Cl)c1)C1CC1)CCCCCC2` (stereo unspecified): the EC50 in [6] was over 3000 nM. The compound further had a Ki in [7] of 7.6 nM. The CC50 in [9] is over 30000 nM.
The matching figures for `CCCC(c1cccc(NS(=O)(=O)c2cn(C)cn2)c1)c1c(O)c2c(oc1=O)CCCCCC2` (stereo unspecified): 2500 nM, 0.1 nM and over 30000 nM.
The matching figures for `O=c1c2c(oc(O)c1C(c1cccc(NS(=O)(=O)c3ccc4ccccc4n3)c1)C1CC1)CCCCCC2` (stereo unspecified): 5400 nM, 0.4 nM and over 30000 nM.
The matching figures for `COc1ccc(S(=O)(=O)Nc2cccc(C(c3c(O)c4c(oc3=O)CCCCCC4)C3CC3)c2)cc1OC` (stereo unspecified): 4100 nM, 6.8 nM and over 30000 nM.
`O=c1c2c(oc(O)c1[C@@H](c1cccc(NS(=O)(=O)c3cccc4cccnc34)c1)C1CC1)CCCCCC2`: in series [6], the EC50 turned out to be 7200 nM. In addition, the Ki in series [7] was determined as 0.9 nM. The CC50 in series [9] was over 30000 nM.
For `Nc1cccc(S(=O)(=O)Nc2cccc(C(c3c(O)c4c(oc3=O)CCCCCC4)C3CC3)c2)c1` (stereo unspecified) the same measures were 6300 nM, 2.3 nM and over 30000 nM.
As for `CCCCC(c1cccc(NS(=O)(=O)c2ccc(C#N)cc2)c1)c1c(O)c2c(oc1=O)CCCCCC2` (stereo unspecified), the EC50 in [6] worked out at 7600 nM. The affinity in series [7], expressed as Ki, was 2.1 nM. In addition, the CC50 in series [9] was over 30000 nM.
With `CC(C)CC(c1cccc(NS(=O)(=O)c2cccnc2)c1)c1c(O)c2c(oc1=O)CCCCCC2` (stereo unspecified), the EC50 in [6] was over 10000 nM. The compound further yielded a Ki in series [7] of 9.3 nM. For the same compound, the CC50 in series [9] is over 30000 nM.
For the compound `NC(=O)c1ccc(S(=O)(=O)Nc2cccc(C(c3c(O)c4c(oc3=O)CCCCCC4)C3CC3)c2)cc1` (stereo unspecified), the EC50 in series [6] amounted to 5800 nM. In addition, in series [7], the Ki is 1.9 nM. Further, the CC50 in series [9] is over 30000 nM.
The matching figures for `O=c1c2c(oc(O)c1C(c1cccc(NS(=O)(=O)c3ccc(Cl)c(Cl)c3Cl)c1)C1CC1)CCCCCC2` (stereo unspecified): 4100 nM, 8.8 nM and over 30000 nM.
`O=C(O)c1ccc(S(=O)(=O)Nc2cccc(C(c3c(O)c4c(oc3=O)CCCCCC4)C3CC3)c2)cc1` (stereo unspecified): the EC50 in [6] is over 10000 nM. Affinity in series [7] was put at a Ki of 11 nM. Moreover, in series [9], the CC50 is over 30000 nM.
On to `O=c1c2c(oc(O)c1C(c1cccc(NS(=O)(=O)c3cscn3)c1)C1CC1)CCCCCC2` (stereo unspecified), for which, in series [6], the EC50 was over 3000 nM. In series [7], the Ki came to 1.6 nM. Besides, in series [9], the CC50 was over 30000 nM.
For `O=c1c2c(oc(O)c1C(c1cccc(NS(=O)(=O)c3cc(Cl)cc(Cl)c3)c1)C1CC1)CCCCCC2` (stereo unspecified) the same measures were over 10000 nM, 6.9 nM and over 30000 nM.
With `O=c1c2c(oc(O)c1C(c1cccc(NS(=O)(=O)c3ccc4ccccc4c3)c1)C1CC1)CCCCCC2` (stereo unspecified), the EC50 in series [6] amounted to 3400 nM. The affinity in series [7], expressed as Ki, was 4.1 nM. Also, the CC50 in series [9] was over 30000 nM.
For `CC(C)C(c1cccc(NS(=O)(=O)c2ccc(Cl)cc2)c1)c1c(O)c2c(oc1=O)CCCCCC2` (stereo unspecified) the same measures were over 10000 nM, 18 nM and over 30000 nM.
For `CC(C)C(c1cccc(NS(=O)(=O)c2cccc3cccnc23)c1)c1c(O)c2c(oc1=O)CCCCCC2` (stereo unspecified) the same measures were over 10000 nM, 4.2 nM and over 30000 nM.
The matching figures for `N#Cc1cccc(S(=O)(=O)Nc2cccc(C(c3c(O)oc4c(c3=O)CCCCCC4)C3CC3)c2)c1` (stereo unspecified): over 3000 nM, 0.6 nM and over 30000 nM.
`O=c1c2c(oc(O)c1C(c1cccc(N(CC3CC3)S(=O)(=O)c3ccccc3)c1)C1CC1)CCCCCC2` (stereo unspecified) gave an inhibition in [10] of under 10%.
As for `CCCC(c1cccc(NS(=O)(=O)c2ccc(Cl)cc2)c1)c1c(O)c2c(oc1=O)CCCCCC2` (stereo unspecified), the EC50 in series [6] was over 10000 nM. In series [7], this compound registered a Ki of 4 nM. Further, the CC50 in [9] is over 30000 nM.
Take `COc1ccc(S(=O)(=O)Nc2cccc(C(c3c(O)c4c(oc3=O)CCCCCC4)C3CC3)c2)cc1` (stereo unspecified): in series [6], the EC50 stood at 4500 nM. Besides, the affinity in series [7] corresponds to a Ki of 3.9 nM. The CC50 in series [9] was over 30000 nM.
The matching figures for `O=c1c2c(oc(O)c1C(c1cccc(NS(=O)(=O)c3ccc(Cl)c(Cl)c3)c1)C1CC1)CCCCCC2` (stereo unspecified): 3400 nM, 4.1 nM and over 30000 nM.
For `CCC(c1cccc(NS(=O)(=O)c2ccc(Cl)cc2)c1)c1c(O)c2c(oc1=O)CCCCCC2` (stereo unspecified) the same measures were 4700 nM, 3.5 nM and over 30000 nM.
The matching figures for `O=c1c2c(oc(O)c1C(c1cccc(NS(=O)(=O)c3cccs3)c1)C1CC1)CCCCCC2` (stereo unspecified): over 10000 nM, 6.3 nM and over 30000 nM.
Turning to `O=c1c2c(oc(O)c1C(c1cccc(NS(=O)(=O)c3ccc(C(F)(F)F)cc3)c1)C1CC1)CCCCCC2` (stereo unspecified), the EC50 in [6] amounted to 6400 nM. The Ki in [7] is 6.2 nM. In addition, in series [9], the CC50 was over 30000 nM.
On to `O=C(O)c1cccc(S(=O)(=O)Nc2cccc(C(c3c(O)c4c(oc3=O)CCCCCC4)C3CC3)c2)c1` (stereo unspecified), for which the EC50 in [6] is over 10000 nM. Further, the Ki in series [7] worked out at 4.5 nM. The CC50 in [9] was over 30000 nM.
